From ChEMBL document CHEMBL1138319, “Synthesis and pharmacological evaluation of fluorescent and photoactivatable analogues of antiplasmodial naphthylisoquinolines” (J Med Chem, 2007)
The source made the active and inactive calls. No cut-off for these calls is given here.

Experiments:
L6 = experiment: Cytotoxicity against rat L6 cells; type: cell-based
In short: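 L-6 rat skeletal myoblast cell line; cytotoxicity values reported in µM.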

Plasmodium falciparum = experiment: Antiplasmodial activity against Plasmodium falciparum in human red blood cells after 4 hrs; type: functional, organism-based
[1] = biological target: T1, Falcipain 2 (Plasmodium falciparum) (UniProt Q9N6S8); experiment: Inhibition of Plasmodium falciparum recombinant cysteine protease falcipain-2
T1 sequence (whole entry): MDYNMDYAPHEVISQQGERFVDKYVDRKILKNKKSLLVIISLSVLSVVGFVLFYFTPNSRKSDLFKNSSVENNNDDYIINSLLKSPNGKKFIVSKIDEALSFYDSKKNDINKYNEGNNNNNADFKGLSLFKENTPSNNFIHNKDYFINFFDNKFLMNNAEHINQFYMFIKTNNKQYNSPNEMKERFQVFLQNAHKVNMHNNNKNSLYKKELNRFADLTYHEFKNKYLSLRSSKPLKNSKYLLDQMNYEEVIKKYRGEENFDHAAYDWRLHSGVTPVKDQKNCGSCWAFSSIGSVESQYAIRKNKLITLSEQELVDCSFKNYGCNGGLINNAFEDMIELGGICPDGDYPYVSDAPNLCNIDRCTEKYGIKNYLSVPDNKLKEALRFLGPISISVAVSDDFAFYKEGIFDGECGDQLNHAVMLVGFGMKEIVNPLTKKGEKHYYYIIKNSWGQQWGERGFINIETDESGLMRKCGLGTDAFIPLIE

| Structure (SMILES) | IC50 (L6) [µM] | IC50 (Plasmodium falciparum) [µM] | Activity [1] |
| --- | --- | --- | --- |
| COc1cccc2c(-c3cc(CCCOC(=O)N([C@@H](Cc4ccc(OCc5ccc(C(=O)c6ccccc6)cc5)cc4)C(=O)O)S(=O)(=O)c4cccc5c(N(C)C)cccc45)c4c(c3O)[C@@H](C)N[C@H](C)C4)c(C)cc(OC)c12 | 69.5 | 0.96 | – |
| COc1cccc2c(-c3ccc4c(c3O)[C@@H](C)N[C@H](C)C4)c(C)cc(OC)c12 [DIONCOPHYLLINE A] | 29.1 | 0.381 | inactive |
| COc1cccc2c(-c3cc(CNCCCCCCNS(=O)(=O)c4cccc5c(N(C)C)cccc45)c4c(c3OCc3ccccc3)[C@@H](C)N(Cc3ccccc3)[C@H](C)C4)c(C)cc(OC)c12 | 2.5 | 0.045 | – |
| COC(=O)/C=C/c1cc(-c2c(C)cc(OC)c3c(OC)cccc23)c(OCc2ccccc2)c2c1C[C@@H](C)N(Cc1ccccc1)[C@@H]2C | > 140 | 0.19 | – |
| COc1cc([C@@H]2c3cc4c(cc3[C@H](O)[C@H]3COC(=O)[C@H]23)OCO4)cc(OC)c1OC [PODOFILOX] | 0.007 | – | – |
| COc1cccc2c(-c3cc(CNCCCCCCNS(=O)(=O)c4cccc5c(N(C)C)cccc45)c4c(c3O)[C@@H](C)N[C@H](C)C4)c(C)cc(OC)c12 | 16.5 | 0.602 | – |
| COc1cccc2c(-c3cc(CCCO)c4c(c3O)[C@@H](C)N[C@H](C)C4)c(C)cc(OC)c12 | 99 | 2.42 | – |
